Reference: ChEMBL document CHEMBL5223110, “Novel allosteric glutaminase 1 inhibitors with macrocyclic structure activity relationship analysis” (Bioorg Med Chem Lett, 2022)

What was measured:
[1] = target: T1, Glutaminase kidney isoform, mitochondrial (Homo sapiens, UniProt O94925); assay: Inhibition of GLS1 (unknown origin)
T1 sequence (O94925 whole entry): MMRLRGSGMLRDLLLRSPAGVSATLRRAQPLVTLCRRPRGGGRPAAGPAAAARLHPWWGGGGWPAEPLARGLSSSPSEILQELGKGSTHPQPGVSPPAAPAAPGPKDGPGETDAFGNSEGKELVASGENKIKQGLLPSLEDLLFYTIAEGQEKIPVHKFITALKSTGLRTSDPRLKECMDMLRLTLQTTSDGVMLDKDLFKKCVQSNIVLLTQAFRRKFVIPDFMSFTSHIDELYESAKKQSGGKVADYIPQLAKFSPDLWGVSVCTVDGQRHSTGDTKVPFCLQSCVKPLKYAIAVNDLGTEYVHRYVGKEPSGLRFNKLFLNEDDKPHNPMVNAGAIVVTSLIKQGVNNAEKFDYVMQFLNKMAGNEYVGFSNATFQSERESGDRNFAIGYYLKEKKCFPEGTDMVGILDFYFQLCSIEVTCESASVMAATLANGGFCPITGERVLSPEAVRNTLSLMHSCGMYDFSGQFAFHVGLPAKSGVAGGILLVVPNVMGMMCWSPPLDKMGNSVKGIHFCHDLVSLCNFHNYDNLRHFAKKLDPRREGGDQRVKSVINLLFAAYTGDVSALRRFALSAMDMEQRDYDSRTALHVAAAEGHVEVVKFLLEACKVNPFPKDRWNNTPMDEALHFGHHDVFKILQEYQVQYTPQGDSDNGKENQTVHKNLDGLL

[2] = tested on: A549; assay: Antiproliferative activity against human A549 cells incubated for 72 hrs by Celltiter-Glo assay; type: functional, cell-based; settings: A549, 72 h
In short: (§1)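 Cells treated with 0, 0.01, 0.03, 0.1, 0.3 and 1 μM of compound for 72 h. Viability read by CellTiter-Glo luminescence. IC50 taken from the dose–response curves. LR cells are LDK378-resistant. A549 and H460 carry co-occurring KRAS and KEAP1 mutations, and H358 carries a KRAS mutation only.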

[3] = tested on: NCI-H358; assay: Antiproliferative activity against human NCI-H358 cells incubated for 72 hrs by Celltiter-Glo assay; type: functional, cell-based; settings: NCI-H358, 72 h; in short: as §1
[4] = tested on: NCI-H460; assay: Antiproliferative activity against human NCI-H460 cells incubated for 72 hrs by Celltiter-Glo assay; type: functional, cell-based; settings: NCI-H460, 72 h; in short: as §1
[5] = tested on: LR; assay: (§2) Antiproliferative activity against human LR cells incubated for 72 hrs by Celltiter-Glo assay; type: functional, cell-based; in short: as §1
[6] = as §2; type: functional, cell-based; in short: as §1

SMILES	IC50 [1] [µM]	Activity [5]	further results
O=C1Cc2cccc(c2)OCCOCCOc2cccc(c2)CC(=O)NC2=NN=C(CCCCC3=NN=C(N1)S3)S2	2	–	–
O=C(Cc1cccc(OC(F)(F)F)c1)Nc1ccc(CCCCc2nnc(NC(=O)Cc3ccccn3)s2)nn1	–	Dose-Dependent Effect	IC50 [2]: 0.026 µM; IC50 [3]: > 1 µM; IC50 [4]: 0.036 µM; IC50 [6]: < 0.1 µM
O=C1Cc2cccc(c2)OCCCOCCCOc2cccc(c2)CC(=O)Nc2ccc(nn2)CCCCc2ccc(nn2)N1	0.31	Dose-Dependent Effect	IC50 [2]: 0.095 µM; IC50 [3]: > 1 µM; IC50 [4]: 0.088 µM; IC50 [6]: < 0.1 µM
O=C1Cc2cccc(c2)OCCOc2cccc(c2)CC(=O)Nc2ccc(nn2)CCCCc2ccc(nn2)N1	0.18	Dose-Dependent Effect	–
O=C1Cc2cccc(c2)OCCCOCCCOc2cccc(c2)CC(=O)Nc2nnc(s2)CCCCc2ccc(nn2)N1	0.8	–	–
O=C1Cc2cccc(c2)OCCOCCOc2cccc(c2)CC(=O)Nc2nnc(s2)CCCCc2ccc(nn2)N1	0.4	Dose-Dependent Effect	–
O=C1Cc2cccc(c2)OCCOCCOCCOCCOc2cccc(c2)CC(=O)NC2=NN=C(CCCCC3=NN=C(N1)S3)S2	4	–	–
O=C1Cc2ccc(cc2)OCCOCCOCCOc2cccc(c2)CC(=O)Nc2nnc(s2)CCCCc2nnc(s2)N1	3	–	–
O=C1Cc2cccc(c2)OCCCCCCCOc2cccc(c2)CC(=O)Nc2nnc(s2)CCCCc2ccc(nn2)N1	3	–	–
O=C1Cc2cccc(c2)OCCOc2cccc(c2)CC(=O)NC2=NN=C(CCCCC3=NN=C(N1)S3)S2	0.98	–	–
O=C1Cc2cccc(c2)OCCOCCOc2cccc(c2)CC(=O)NC2=NN=C(CCCC3=NN=C(N1)S3)S2	4	–	–
O=C1Cc2cccc(c2)OCCOCCOc2cccc(c2)CC(=O)Nc2ccc(nn2)CCCCc2ccc(nn2)N1	0.43	Dose-Dependent Effect	–
O=C1Cc2cccc(c2)OCCCCCOc2cccc(c2)CC(=O)Nc2nnc(s2)CCCCc2ccc(nn2)N1	1	–	–
O=C1Cc2cccc(c2)OCCOCCOc2cccc(c2)CC(=O)NC2=NN=C(CCCCCC3=NN=C(N1)S3)S2	10	–	–
